S100A4 MyoIIA – S100A4-myosin IIA interaction inhibition. P26447. S100A4/TAMRA-MyoIIA peptide fluorescence polarization. inhibition, % at 10.7 µM. 360,000 compounds, 0.14% hits;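 active means mean inhibition of at least 70% across replicates, with every replicate also reaching that level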
Target sequence (P26447 whole entry, looked up): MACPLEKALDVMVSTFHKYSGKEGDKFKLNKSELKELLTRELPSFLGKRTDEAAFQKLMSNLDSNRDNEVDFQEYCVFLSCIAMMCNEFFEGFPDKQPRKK
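Material: S100A4 monomer protein / Buffer or medium: 50 mM HEPES pH 7.2, 10 mM CaCl2, 100 mM KCl / Times: 5 min incubation before reading / Benchmarks: neutral control DMSO, positive control TFP / Reagent: labelled myosin peptide probe, 5 nM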
PKA-R2B activ – activates the human PKA-R2B holoenzyme complex; PKA-R2B holoenzyme dissociation, Cy5-IP20 fluorescence polarization; R2B truncated from residue 108, S112A mutant; 0% DMSO only, 100% 113 µM cGMP; activation, % at 11.4 µM; 340,000 compounds, 0.079% hits;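 active means activation above a cutoff set at the mean over all compounds plus 3 SD, cut at about 18% in these data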;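 further: higher means more holoenzyme dissociation and a rise in polarization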
SIRT5 block – inhibitors of human sirtuin-5 desuccinylase | 330,000 compounds, 1.1% hits | Purified SirT5, succinyl-peptide AMC, trypsin-coupled fluorescence | inhibition, % at 15 µM | Q9NXA8; in the data active means inhibition above about 15%
Target sequence (Q9NXA8 whole entry, looked up): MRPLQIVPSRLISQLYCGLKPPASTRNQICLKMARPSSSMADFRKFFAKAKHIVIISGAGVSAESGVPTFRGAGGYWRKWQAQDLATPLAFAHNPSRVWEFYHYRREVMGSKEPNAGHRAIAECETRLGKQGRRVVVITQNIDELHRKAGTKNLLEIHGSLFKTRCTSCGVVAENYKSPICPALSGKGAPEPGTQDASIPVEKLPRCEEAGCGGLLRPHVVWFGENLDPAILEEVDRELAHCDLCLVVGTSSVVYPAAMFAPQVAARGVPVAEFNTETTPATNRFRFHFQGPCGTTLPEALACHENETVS
CRFR2-BP antag – blocks CRF-induced signaling of the CRF-BP/CRF-R2 complex; 350,000 compounds, 0.59% hits; HEK293 CRF-R2/CRF-BP, CRF-induced calcium fluorescence; inhibition, % at 11.8 µM;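 active means inhibition of the ligand-induced calcium signal above about 50% at the single tested concentration, limit read from the data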
PKA-R1A act – activates the PKA-R1A holoenzyme complex; PKA-R1A dissociation, Cy5-IP20 fluorescence polarization; scaled: DMSO 0%, 113 µM cGMP 100%; AID 504707; P00514+P68181; 340,000 compounds, 0.083% hits; activation, % at 11.4 µM;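 active means percent activation above the mean of all tested compounds plus 3 SD, cut at about 19% in these data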;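 further: higher means more PKAc released from R1A so a rise in polarization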
* marks the source's active call; other numbers are inactive results; · = not tested or not shown; ! = not active in a repeat. Rows were chosen to be rich in hits. Some 1.5% of all compounds tested hit in one or more screens of this group.

SMILES | S100A4 MyoIIA | PKA-R2B activ | SIRT5 block | CRFR2-BP antag | PKA-R1A act
COc1ccc(S(=O)(=O)Nc2ccc3c(c2)C(=O)N([C@H](C)CO)C[C@H](C)[C@@H](CN(C)Cc2ccncc2)OCCCC[C@H](C)O3)cc1 | 3 | · | -3 | · | ·
COc1cc(/C=C(\C#N)c2nc3ccccc3s2)cc([N+](=O)[O-])c1O | 3 | -1 | -2 | 61* | -14
CO[C@@H]1CN(C)C(=O)c2cc(NC(C)=O)ccc2OC[C@H](C)N(Cc2cncnc2)C[C@H]1C | 76* | · | -1 | · | ·
CCOc1ccc(/C(O)=C2/C(=O)C(=O)N(CCN(CC)CC)C2c2ccco2)cc1 (stereo not drawn) | · | -1 | · | 32 | 3
COc1ccc(S(=O)(=O)N(C)C[C@H]2Oc3cc(C#CC4CC4)ccc3S(=O)(=O)N([C@@H](C)CO)C[C@@H]2C)cc1 | -7 | · | 22* | · | ·
CN(C)C(=O)C[C@@H]1CC[C@H]2[C@@H](COC[C@@H](O)CN2CC2CC2)O1 | 0 | · | 0 | · | ·
COc1ccc(S(=O)(=O)Nc2ccc3c(c2)CC(=O)N([C@H](C)CO)C[C@@H](C)[C@@H](CN(C)S(=O)(=O)c2ccc(C)cc2)O3)cc1 | -24 | · | 3 | · | ·
CCOC(=O)C1Nc2ccc(C(=O)O)cc2C2C=CCC12 (stereo not drawn) | -8 | 5 | 14 | -16 | -1
C[C@@H]1CCCCO[C@H](CN(C)C(=O)CCC(F)(F)F)[C@H](C)CN([C@@H](C)CO)C(=O)c2cc(NS(=O)(=O)c3ccc(Cl)cc3)ccc2O1 | -5 | · | 17*! | · | ·
COc1ccccc1CNC(=O)C[C@H]1CC[C@H]2[C@@H](COC[C@@H](O)CN2Cc2cccc(-c3ccncc3)c2)O1 | -1 | · | 1 | · | ·
Cc1c(Cl)cccc1N1C(=O)c2ccccc2C1=O | · | -2 | · | 51* | -3
CC(C)c1ccc2[nH]c3c(c2c1)[C@@H]1CCN2C(=O)CCC[C@H](C3)[C@H]12 | -9 | -6 | 35* | 5 | -4
C[C@H](CO)N1C[C@H](C)[C@@H](CN(C)C(=O)c2cccnc2)Oc2ncc(-c3ccccc3)cc2C1=O | 6 | · | -2 | · | ·
COc1ccc(S(=O)(=O)N(C)C[C@@H]2Oc3c(NC(=O)c4ccncc4)cccc3C(=O)N([C@@H](C)CO)C[C@@H]2C)cc1 | 3 | · | -2 | · | ·
C[C@@H](NC(=O)C[C@H]1C[C@H]2c3cc(NC(=O)c4cccnc4)ccc3O[C@H]2[C@@H](CO)O1)c1ccccc1 | -4 | · | 0 | · | ·
CC(C)(C)c1ccc(C(=O)NCCC(=O)NCc2ccc(F)cc2)cc1 | -5 | 0 | 15* | 22 | 5
CC(=O)/C=C/n1c(=S)oc2ccccc21 | 1 | · | · | 70* | ·
CCCn1c(=N)c(S(=O)(=O)c2ccccc2)cc2c(=O)n3ccccc3nc21 | 2 | -5 | · | 110* | -2
O=C(Nc1ccc(N2CCCCCC2)cc1)c1ccccc1Cl | -3 | -7 | -2 | 81* | -7
CN(C)CCN(Cc1ccccc1)S(=O)(=O)c1ccc(-c2ccc(=O)[nH]n2)s1 | -13 | -7 | 16* | -19 | -15
COc1ccc([N+](=O)[O-])cc1NC(=O)C(C)Sc1ccc(C)cc1 (stereo not drawn) | 4 | -13 | 1 | 0 | -3
CC(C)CC#Cc1ccc2c(c1)O[C@H](CN(C)Cc1ccc3c(c1)OCO3)[C@H](C)CN([C@H](C)CO)S2(=O)=O | -8 | · | 14* | · | ·
CN(c1ccccc1)S(=O)(=O)c1cccc(NC(=O)COc2cccc([N+](=O)[O-])c2)c1 | 3 | -2 | -4 | 52* | -3
CN1C(=O)c2cc(NC(=O)C3CCOCC3)ccc2OC[C@@H]2O[C@@H](CC(=O)NC3CCCC3)CC[C@@H]21 | 0 | · | -4 | · | ·
CN(CC(=O)Nc1ccc(Cl)c(C(F)(F)F)c1)C(=O)c1cc(=O)[nH]c2ccccc12 | 6 | 0 | 2 | -7 | -13
SMILES | S100A4 MyoIIA | PKA-R2B activ | SIRT5 block | CRFR2-BP antag | PKA-R1A act
CC1CC(C)CN(C(=O)CSc2nc(Cc3cccs3)nc3ccccc23)C1 (stereo not drawn) | · | -7 | · | 154* | 1
COc1ccc(/C=C/C(=O)Nc2cc(F)ccc2C)cc1S(=O)(=O)N1CCOCC1 | 1 | 6 | 18* | -9 | -6
C[C@H]1CN([C@@H](C)CO)C(=O)c2cccc(NC(=O)CCCCCC(=O)Nc3ccccc3N)c2O[C@@H]1CN(C)Cc1ccc(-c2ccccc2)cc1 | -6 | · | 17* | · | ·
COc1ccc2cc(C(=O)C3CCCN(C(=O)c4csnn4)C3)ccc2c1 (stereo not drawn) | -5 | 10 | -10 | -14 | -7
Cc1ccc(S(=O)(=O)N2CCC(c3nc4c(nnn4Cc4ccccc4)c(=O)[nH]3)CC2)cc1 | -3 | · | 7 | 64* | ·
Brc1ccccc1/C=N/Nc1ccc2ccccc2n1 | 3 | -3 | -4 | -20 | -10
COc1ccc(C#Cc2cnc3c(c2)C(=O)N([C@@H](C)CO)C[C@H](C)[C@H](CN(C)C(C)=O)O3)cc1 | -3 | · | -2 | · | ·
CC(OC(=O)/C=C/c1ccccc1)C(=O)Nc1ccc2c(c1)OCCO2 (stereo not drawn) | -4 | -2 | 20* | 2 | -2
CO[C@H]1CN(C)C(=O)c2ccc(NC(=O)C3CC3)cc2OC[C@H](C)N(C(=O)CN2CCOCC2)C[C@H]1C | 3 | · | -4 | · | ·
C[C@@H]1CCCCO[C@@H](CN(C)S(=O)(=O)c2ccc(Cl)cc2)[C@@H](C)CN([C@@H](C)CO)C(=O)c2cc(NC(=O)Nc3ccc(F)cc3)ccc2O1 | 0 | · | 7 | · | ·
CC(C)CC#Cc1cnc2c(c1)C(=O)N([C@H](C)CO)C[C@@H](C)[C@H](CN(C)C(=O)c1ccccc1)O2 | 2 | · | -3 | · | ·
COc1ccc(S(=O)(=O)Nc2ccc3c(c2)C(=O)N([C@@H](C)CO)C[C@@H](C)[C@H](CN(C)Cc2ccncc2)OCCCC[C@H](C)O3)cc1 | -12 | · | 17* | · | ·
CCn1c(=N)n(CC(O)COc2ccc(C)cc2)c2ccccc21 (stereo not drawn) | -2 | 1 | -2 | -15 | 2
COc1cc(/C=C2\NC(=O)NC2=O)cc(Br)c1OC | 0 | -8 | 17* | -6 | -2
COc1ccc(S(=O)(=O)Nc2ccc3c(c2)C(=O)N([C@@H](C)CO)C[C@@H](C)[C@H](CN(C)S(=O)(=O)c2ccc(F)cc2)OCCCC[C@H](C)O3)cc1 | 2 | 3 | 8 | 6 | 2
C[C@@H]1CCCCO[C@@H](CN(C)C(=O)Nc2ccc3c(c2)OCO3)[C@H](C)CN([C@H](C)CO)C(=O)c2cc(NC(=O)CCC(F)(F)F)ccc2O1 | 6 | · | -12 | · | ·
CCCCCCN1C[C@H](O)[C@@H](n2cc(COC(=O)c3ccccc3)nn2)C[C@@H]1c1ccc(Cl)cc1 | -10 | -5 | 15* | -5 | -6
CC(=O)N1CCCCN2[C@H](CO)[C@H](c3ccc(C#Cc4ccccc4F)cc3)[C@H]2C1 | 11 | · | 0 | · | ·
COc1ccccc1OCCSc1nc2ccccc2n1CC(O)CO (stereo not drawn) | -1 | 8 | 18* | 11 | 0
O=S1c2ccccc2Oc2ccccc21 | 2 | -4 | -1 | -4 | 1
Cc1ccc(S(=O)(=O)N(C)C[C@H]2Oc3ccc(NC(=O)Cn4cnnn4)cc3CC(=O)N([C@@H](C)CO)C[C@H]2C)cc1 | -36 | · | 34* | · | ·

Assay outcomes (PubChem)
